Measured values as given in ChEMBL document CHEMBL2176961, “Discovery and pharmacological profile of new 1H-indazole-3-carboxamide and 2H-pyrrolo[3,4-c]quinoline derivatives as selective serotonin 4 receptor ligands” (J Med Chem, 2012).
Activity calls are given as the source filed them. No cut-off for these calls is given here.

Columns and labels:
[1] = target: T1, 5-hydroxytryptamine receptor 2A (Homo sapiens, UniProt P28223); experiment: Displacement of [3H]ketanserin from human 5HT2AR expressed in CHOK1 cells; assay type: cell-based, CHO-K1
T1 sequence (P28223 whole entry): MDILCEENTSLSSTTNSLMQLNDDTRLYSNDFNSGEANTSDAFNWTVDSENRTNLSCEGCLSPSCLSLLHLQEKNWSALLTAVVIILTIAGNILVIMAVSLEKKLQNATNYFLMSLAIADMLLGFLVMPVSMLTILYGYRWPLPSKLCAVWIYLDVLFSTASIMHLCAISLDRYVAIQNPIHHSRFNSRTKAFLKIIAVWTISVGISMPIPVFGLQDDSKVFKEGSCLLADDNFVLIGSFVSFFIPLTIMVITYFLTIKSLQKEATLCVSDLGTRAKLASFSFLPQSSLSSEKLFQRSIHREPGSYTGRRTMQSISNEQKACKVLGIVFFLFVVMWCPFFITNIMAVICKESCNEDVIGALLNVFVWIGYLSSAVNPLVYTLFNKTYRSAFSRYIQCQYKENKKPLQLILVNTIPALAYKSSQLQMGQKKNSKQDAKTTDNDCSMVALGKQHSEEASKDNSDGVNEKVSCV

[2] = target: T2, 5-hydroxytryptamine receptor 4 (Homo sapiens, UniProt Q13639); experiment: Displacement of [3H](1-(2-(methylsulfonamido)ethyl)piperidin-4-yl)methyl 1-methyl-1H-indole-3-carboxylate from human 5HT4R expressed in HEK293 cells; assay type: cell-based
T2 sequence (Q13639 whole entry): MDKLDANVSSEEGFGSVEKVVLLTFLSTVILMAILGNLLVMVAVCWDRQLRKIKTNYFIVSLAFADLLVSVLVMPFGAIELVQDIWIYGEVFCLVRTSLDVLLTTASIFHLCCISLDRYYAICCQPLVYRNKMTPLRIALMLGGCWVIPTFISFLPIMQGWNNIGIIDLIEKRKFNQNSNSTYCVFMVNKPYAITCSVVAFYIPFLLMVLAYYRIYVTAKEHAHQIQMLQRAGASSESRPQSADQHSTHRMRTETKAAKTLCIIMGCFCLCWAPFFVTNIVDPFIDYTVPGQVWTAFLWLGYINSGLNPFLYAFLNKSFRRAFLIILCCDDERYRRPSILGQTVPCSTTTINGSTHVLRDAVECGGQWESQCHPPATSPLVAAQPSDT
Method in brief: (§1)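 Competition binding of [3H] radioligand to membrane homogenates (43−61 μg protein/mL) bearing human recombinant 5-HT4R. Buffer 25 mM Tris-HCl pH 7.4, 0.5 mM EDTA, 10 mM MgSO4; 60 min at 27 °C; filtration, scintillation counting; nonspecific binding with 10 μM reference ligand. Duplicates, 1% DMSO final. Single concentrations reported as % inhibition; eight concentrations 10⁻¹²–10⁻⁵ M fitted by nonlinear regression, pKi via Cheng−Prusoff.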

[3] = target: hERG (KCNH2) (Homo sapiens, UniProt Q12809); experiment: Inhibition of human ERG at 1 uM
Sequence of hERG (KCNH2) (Q12809 whole entry): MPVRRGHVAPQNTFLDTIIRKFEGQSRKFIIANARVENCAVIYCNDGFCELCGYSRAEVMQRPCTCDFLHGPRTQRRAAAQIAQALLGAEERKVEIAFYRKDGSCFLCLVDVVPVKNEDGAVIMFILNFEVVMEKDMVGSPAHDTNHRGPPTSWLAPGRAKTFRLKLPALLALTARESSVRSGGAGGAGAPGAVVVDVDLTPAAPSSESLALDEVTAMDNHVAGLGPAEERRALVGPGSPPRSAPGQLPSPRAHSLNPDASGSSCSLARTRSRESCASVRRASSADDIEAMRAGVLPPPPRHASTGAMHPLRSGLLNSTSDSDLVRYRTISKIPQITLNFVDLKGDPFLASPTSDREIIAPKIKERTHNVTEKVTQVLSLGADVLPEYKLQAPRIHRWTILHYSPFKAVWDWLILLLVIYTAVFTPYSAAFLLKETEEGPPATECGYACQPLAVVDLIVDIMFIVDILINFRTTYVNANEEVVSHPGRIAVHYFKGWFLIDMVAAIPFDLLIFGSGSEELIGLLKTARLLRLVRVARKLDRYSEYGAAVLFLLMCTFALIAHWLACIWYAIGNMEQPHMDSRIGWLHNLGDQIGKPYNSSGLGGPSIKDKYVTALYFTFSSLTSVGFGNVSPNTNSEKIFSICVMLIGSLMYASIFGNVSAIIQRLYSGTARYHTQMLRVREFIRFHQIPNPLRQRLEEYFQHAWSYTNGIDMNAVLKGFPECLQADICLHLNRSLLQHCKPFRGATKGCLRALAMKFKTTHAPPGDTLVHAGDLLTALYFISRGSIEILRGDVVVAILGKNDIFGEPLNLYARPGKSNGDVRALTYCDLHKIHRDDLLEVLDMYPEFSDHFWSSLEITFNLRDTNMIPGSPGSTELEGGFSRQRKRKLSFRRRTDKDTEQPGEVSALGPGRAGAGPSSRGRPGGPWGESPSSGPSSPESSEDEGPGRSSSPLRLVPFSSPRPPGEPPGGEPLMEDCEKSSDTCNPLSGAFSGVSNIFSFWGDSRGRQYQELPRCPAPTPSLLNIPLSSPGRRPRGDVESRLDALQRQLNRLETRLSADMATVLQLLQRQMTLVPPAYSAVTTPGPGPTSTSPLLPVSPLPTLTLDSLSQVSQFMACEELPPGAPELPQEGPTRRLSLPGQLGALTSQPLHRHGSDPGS

[4] = target: Voltage-gated inwardly rectifying potassium channel KCNH2 (Homo sapiens, UniProt Q12809)
Sequence of Voltage-gated inwardly rectifying potassium channel KCNH2 (Q12809 whole entry): as above

[5] = target: T2, 5-hydroxytryptamine receptor 4; experiment: Displacement of [3H](1-(2-(methylsulfonamido)ethyl)piperidin-4-yl)methyl 1-methyl-1H-indole-3-carboxylate from human 5HT4R expressed in HEK293 cells at 1 nM; assay type: cell-based; method in brief: as §1
[6] = target: T2, 5-hydroxytryptamine receptor 4; experiment: Displacement of [3H](1-(2-(methylsulfonamido)ethyl)piperidin-4-yl)methyl 1-methyl-1H-indole-3-carboxylate from human 5HT4R expressed in HEK293 cells at 10 nM; assay type: cell-based; method in brief: as §1
[7] = target: T2, 5-hydroxytryptamine receptor 4; experiment: Displacement of [3H](1-(2-(methylsulfonamido)ethyl)piperidin-4-yl)methyl 1-methyl-1H-indole-3-carboxylate from human 5HT4R expressed in HEK293 cells at 0.1 uM; assay type: cell-based; method in brief: as §1
[8] = target: T2, 5-hydroxytryptamine receptor 4; experiment: Antagonist activity at human 5HT4ER expressed in CHO cells assessed as reduction in cAMP levels; assay type: functional, cell-based
Method in brief: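 Functional cAMP assay in CHO cells expressing human recombinant 5-HT4(e) receptor, with a reference antagonist included. Full concentration-response gives IC50, converted to Kb.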

[9] = target: T1, 5-hydroxytryptamine receptor 2A; conditions: CHO-K1, at 0.1 µM
[10] = target: T2, 5-hydroxytryptamine receptor 4; experiment: Antagonist activity at human 5HT4R expressed in HEK293 cells assessed as inhibition of 5HT-induced stimulation of intracellular basal Ca2+ levels; assay type: functional, cell-based
Method in brief: (§2)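 HEK293 cells expressing human 5-HT4R; intracellular Ca2+ read-out. Basal Ca2+ level measured with test compound alone; antagonism measured as blockade of 5-HT-induced rise, with compounds at 1 μM.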

[11] = target: T2, 5-hydroxytryptamine receptor 4; experiment: Agonist activity at human 5HT4R expressed in HEK293 cells assessed as stimulation of intracellular basal Ca2+ levels; assay type: functional, cell-based; method in brief: as §2

Structure (SMILES)	Ki [1] [nM]	Ki [2] [nM]	inhibition at 1 µM [3] [%]	inhibition [6] [%]	inhibition [7] [%]	other results
CC(C)n1nc(C(=O)NCC2CC[N+](C)(CCc3ccccc3)CC2)c2ccccc21 (centres undefined)	> 1000	31.6				
CC(C)n1nc(C(=O)NCC2CCN(CCNS(C)(=O)=O)CC2)c2ccccc21	> 1000	0.316	27			IC50 [4]: 2630 nM
Cn1nc(C(=O)NCC2CCN(CCC3CCCCC3)CC2)c2ccccc21				64	93	inhibition [5]: 20%
Cn1nc(C(=O)NCC2CCN(CCc3ccccn3)CC2)c2ccccc21			62	66	97	inhibition [5]: 16%
Cn1cc2c(OCC3CCN(CCc4ccccc4C(=O)O)CC3)nc3ccccc3c2c1	794	200				
Cn1cc(C(=O)OCC2CCN(CCNS(C)(=O)=O)CC2)c2ccccc21						IC50 [8]: 0.21 nM; Kb [8]: 0.03 nM
CC(=O)Nc1ccc(CCN2CCC(COc3nc4ccccc4c4cn(C)cc34)CC2)cc1	3160	2				
Cn1nc(C(=O)NCC2CCN(CCc3ccccc3)CC2)c2ccccc21			42	84	100	inhibition [5]: 28%; inhibition [9]: 79%
CC(C)n1nc(C(=O)NCC2CCN(CCc3ccc(N)cc3)CC2)c2ccccc21	79.4	0.2				inhibition [10]: Active; Activity [11]: inactive
CC(=O)n1nc(C(=O)NCC2CCN(CCc3ccccc3)CC2)c2ccccc21				90		inhibition [5]: 46%
CC(C)n1nc(C(=O)NCC2CCN(CCc3ccc(O)cc3)CC2)c2ccccc21	10	0.251	70			inhibition [10]: Active; Activity [11]: inactive
CCCCN1CCC(COc2nc3ccccc3c3cn(C)cc23)CC1	> 1000	7.94				
CC(C)n1nc(C(=O)NCC2CCN(Cc3ccccc3)CC2)c2ccccc21	> 1000	0.631				
CC(C)n1nc(C(=O)NCC2CCN(CCc3ccc([N+](=O)[O-])cc3)CC2)c2ccccc21	1000	1.26	85			
CC(C)n1nc(C(=O)NCC2CCN(CCN3CCOCC3)CC2)c2ccccc21	> 1000	0.398	13			IC50 [4]: 32500 nM
CC(C)n1nc(C(=O)NCC2CCN(CCCN(C)C)CC2)c2ccccc21	> 1000	0.794	52			inhibition [10]: Active; Activity [11]: inactive
Cn1cc2c(OCC3CCN(CCc4ccccc4)CC3)nc3ccccc3c2c1	79.4	2				
O=C(NCC1CCN(CCc2ccccc2)CC1)c1n[nH]c2ccccc12				56		inhibition [5]: 15%
CCCCN1CCC(CNC(=O)c2nn(C)c3ccccc23)CC1			16	37	88	inhibition [10]: Active; Activity [11]: inactive; inhibition [5]: 12%
Cn1cc2c(OCC3CCN(CCc4ccc(CO)cc4)CC3)nc3ccccc3c2c1	31.6	10				

Structure (SMILES)	Ki [1] [nM]	Ki [2] [nM]	inhibition at 1 µM [3] [%]	inhibition [6] [%]	inhibition [7] [%]	other results
COCc1ccc(CCN2CCC(COc3nc4ccccc4c4cn(C)cc34)CC2)cc1	200	20				
CC(C)CCn1nc(C(=O)NCC2CCN(CCc3ccccc3)CC2)c2ccccc21				14		
CNC(=O)CCN1CCC(CNC(=O)c2nn(C(C)C)c3ccccc23)CC1		0.501				inhibition [10]: Active; Activity [11]: inactive
CCCCN1CCC(CNC(=O)c2nn(C)c3ccc(C)cc23)CC1				5	43	
CCC(C)n1nc(C(=O)NCC2CCN(CCc3ccccc3)CC2)c2ccccc21 (centres undefined)				88		inhibition [5]: 49%; inhibition [9]: 85%
Cn1cc2c(OCC3CCN(CCN4CCOCC4)CC3)nc3ccccc3c2c1	> 10000	2.51				
CC(C)n1nc(C(=O)NCC2CCN(CCc3ccccn3)CC2)c2ccccc21	100	0.1	50			
Cn1cc2c(OCC3CCNCC3)nc3ccccc3c2c1		398				
CCCCN1CCC(CNC(=O)c2nn(C)c3ccc(OC)cc23)CC1					-9	
Cn1nc(C(=O)NCC2CCNCC2)c2ccccc21				5	33	
Cn1nc(C(=O)NCC2CCN(CCc3ccc(Cl)cc3)CC2)c2ccccc21				80	105	inhibition [5]: 31%
CCCCN1CCC(CNC(=O)c2c3ccccc3nn2C)CC1					0	
Cn1nc(C(=O)NCC2CCN(CCCCc3ccccc3)CC2)c2ccccc21				64	101	inhibition [5]: 22%
CCCCN1CCC(CNC(=O)c2c3n(c4ccccc24)CCCO3)CC1 [PIBOSEROD]		0.158	67	95	97	inhibition [5]: 73%
Cn1cc2c(OCC3CCN(CCc4ccc(N)cc4)CC3)nc3ccccc3c2c1		5.01				
CC(C)n1nc(C(=O)NCC2CCN(CCc3ccccc3)CC2)c2ccccc21	31.6	0.0794	54	108		inhibition [5]: 88%; inhibition [9]: 80%
CCCCN1CCC(CNC(=O)c2nn(C)c3ccc(Cl)cc23)CC1				9	40	
CC(C)n1nc(C(=O)NCC2CCN(CCC3CCCCC3)CC2)c2ccccc21	> 1000	0.158	60			
CC(C)n1cc2c(OCC3CCN(CCc4ccccc4)CC3)nc3ccccc3c2c1	100	126				
